Measurements as given in ChEMBL document CHEMBL2407075, “Sulphonamido-quinoxalines: search for anticancer agent” (Eur J Med Chem, 2013).

Key:
[1] = Oral bioavailability in human; format: ADME, organism-based; conditions: in silico prediction
BT-549 = assay: Growth inhibition of human BT549 cells at 10 uM after 48 hrs by sulforhodamine B assay; format: functional; conditions: BT-549, 48 h, read-out: GI
Summary of the method: (§1)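 Single-dose NCI-60 prescreen at 10 µM for 48 h at 37 °C and 5% CO2, using cells grown in RPMI 1640 with 5% FBS and 2 mM glutamine. Protein was measured by SRB after TCA fixation: 10% final for adherent lines, 16% for suspension lines. Absorbance was read at 515 nm. Percent growth inhibition was obtained by subtracting percent growth from 100.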

T47D = assay: Growth inhibition of human T47D cells at 10 uM after 48 hrs by sulforhodamine B assay; format: functional; conditions: read-out: GI
Summary of the method: (§2)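 Single-dose screen at 10 µM across the NCI 60 panel. Cells in RPMI 1640 with 5% FBS and 2 mM L-glutamine, plated at 5000–40,000/well and preincubated 24 h at 37 °C, 5% CO2. Drug in DMSO, 48 h exposure. Fixed with TCA, stained with SRB, A515 read. Percent growth is taken relative to untreated control, and inhibition is 100 minus growth.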

[2] = Growth inhibition of human Hs 578T cells at 10 uM after 48 hrs by sulforhodamine B assay; format: functional; conditions: read-out: GI
Summary of the method: (§3)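 NCI-60 one-dose primary screen at a single 10 µM concentration. Cells in RPMI 1640 with 5% FBS, preincubated 24 h at 37 °C, 5% CO2. Drug exposure 48 h, then TCA fixation, SRB staining and absorbance at 515 nm. Percent growth calculated against time-zero and untreated control wells, then converted to percent growth inhibition.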

DU-145 = assay: Growth inhibition of human DU145 cells at 10 uM after 48 hrs by sulforhodamine B assay; format: functional; conditions: DU-145, 48 h, read-out: GI; summary of the method: as §1
MCF7 = assay: Growth inhibition of human MCF7 cells at 10 uM after 48 hrs by sulforhodamine B assay; format: functional; conditions: MCF7, 48 h, read-out: GI; summary of the method: as §2
CAKI-1 = assay: Growth inhibition of human CAKI-1 cells at 10 uM after 48 hrs by sulforhodamine B assay; format: functional; conditions: CAKI-1, 48 h, read-out: GI; summary of the method: as §1
ACHN = assay: Growth inhibition of human ACHN cells at 10 uM after 48 hrs by sulforhodamine B assay; format: functional; conditions: read-out: GI; summary of the method: as §1
786-0 = assay: Growth inhibition of human 786-0 cells at 10 uM after 48 hrs by sulforhodamine B assay; format: functional; conditions: 786-0, 48 h, read-out: GI; summary of the method: as §1
OVCAR-8 = assay: Growth inhibition of human OVCAR8 cells at 10 uM after 48 hrs by sulforhodamine B assay; format: functional; conditions: OVCAR-8, 48 h, read-out: GI; summary of the method: as §2
[3] = Growth inhibition of human NCI-ADR-RES cells at 10 uM after 48 hrs by sulforhodamine B assay; format: functional; conditions: read-out: GI; summary of the method: as §2
IGROV-1 = assay: Growth inhibition of human IGROV1 cells at 10 uM after 48 hrs by sulforhodamine B assay; format: functional; conditions: IGROV-1, 48 h, read-out: GI; summary of the method: as §2
OVCAR-3 = assay: Growth inhibition of human OVCAR3 cells at 10 uM after 48 hrs by sulforhodamine B assay; format: functional; conditions: OVCAR-3, 48 h, read-out: GI; summary of the method: as §2
SK-MEL-28 = assay: Growth inhibition of human SK-MEL-28 cells at 10 uM after 48 hrs by sulforhodamine B assay; format: functional; conditions: SK-MEL-28, 48 h, read-out: GI; summary of the method: as §2
SK-MEL-5 = assay: Growth inhibition of human SK-MEL-5 cells at 10 uM after 48 hrs by sulforhodamine B assay; format: functional; conditions: SK-MEL-5, 48 h, read-out: GI; summary of the method: as §2
MDA-MB-435 = assay: Growth inhibition of human MDA-MB-435 cells at 10 uM after 48 hrs by sulforhodamine B assay; format: functional; conditions: MDA-MB-435, 48 h, read-out: GI; summary of the method: as §2
M14 = assay: Growth inhibition of human M14 cells at 10 uM after 48 hrs by sulforhodamine B assay; format: functional; conditions: M14, 48 h, read-out: GI; summary of the method: as §2
LOX IMVI = assay: Growth inhibition of human LOXIMVI cells at 10 uM after 48 hrs by sulforhodamine B assay; format: functional; conditions: read-out: GI; summary of the method: as §2
SNB-75 = assay: Growth inhibition of human SNB75 cells at 10 uM after 48 hrs by sulforhodamine B assay; format: functional; conditions: SNB-75, 48 h, read-out: GI; summary of the method: as §2
SW-620 = assay: Growth inhibition of human SW620 cells at 10 uM after 48 hrs by sulforhodamine B assay; format: functional; conditions: SW-620, 48 h, read-out: GI; summary of the method: as §2
SF-268 = assay: Growth inhibition of human SF268 cells at 10 uM after 48 hrs by sulforhodamine B assay; format: functional; conditions: SF-268, 48 h, read-out: GI; summary of the method: as §2
KM12 = assay: Growth inhibition of human KM12 cells at 10 uM after 48 hrs by sulforhodamine B assay; format: functional; conditions: KM12, 48 h, read-out: GI; summary of the method: as §2
HCT-116 = assay: Growth inhibition of human HCT116 cells at 10 uM after 48 hrs by sulforhodamine B assay; format: functional; conditions: HCT-116, 48 h, read-out: GI; summary of the method: as §3
HCT-15 = assay: Growth inhibition of human HCT15 cells at 10 uM after 48 hrs by sulforhodamine B assay; format: functional; conditions: HCT-15, 48 h, read-out: GI; summary of the method: as §3
[4] = Growth inhibition of human HCC2998 cells at 10 uM after 48 hrs by sulforhodamine B assay; format: functional; conditions: HCC 2998, 48 h, read-out: GI; summary of the method: as §3
NCI-H322M = assay: Growth inhibition of human NCI-H322M cells at 10 uM after 48 hrs by sulforhodamine B assay; format: functional; conditions: read-out: GI; summary of the method: as §2
HOP-62 = assay: Growth inhibition of human HOP62 cells at 10 uM after 48 hrs by sulforhodamine B assay; format: functional; conditions: HOP-62, 48 h, read-out: GI; summary of the method: as §3
NCI-H226 = assay: Growth inhibition of human NCI-H226 cells at 10 uM after 48 hrs by sulforhodamine B assay; format: functional; conditions: NCI-H226, 48 h, read-out: GI; summary of the method: as §2
NCI-H23 = assay: Growth inhibition of human NCI-H23 cells at 10 uM after 48 hrs by sulforhodamine B assay; format: functional; conditions: NCI-H23, 48 h, read-out: GI; summary of the method: as §2
SR = assay: Growth inhibition of human SR cells at 10 uM after 48 hrs by sulforhodamine B assay; format: functional; conditions: read-out: GI; summary of the method: as §2
A549 = assay: Growth inhibition of human A549/ATCC cells at 10 uM after 48 hrs by sulforhodamine B assay; format: functional; conditions: A549, 48 h, read-out: GI; summary of the method: as §1
[5] = Growth inhibition of human EKVX cells at 10 uM after 48 hrs by sulforhodamine B assay; format: functional; conditions: read-out: GI; summary of the method: as §3
MOLT-4 = assay: Growth inhibition of human MOLT4 cells at 10 uM after 48 hrs by sulforhodamine B assay; format: functional; conditions: MOLT-4, 48 h, read-out: GI; summary of the method: as §2
HL-60(TB) = assay: Growth inhibition of human HL-60(TB) cells at 10 uM after 48 hrs by sulforhodamine B assay; format: functional; conditions: HL-60, 48 h, read-out: GI
Summary of the method: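 Single-dose NCI-60 primary screen at 10 µM, 48 h exposure, SRB read-out. Growth percentage of treated versus untreated cells was recorded and given as percent inhibition by subtraction.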

K562 = assay: Growth inhibition of human K562 cells at 10 uM after 48 hrs by sulforhodamine B assay; format: functional; conditions: K562, 48 h, read-out: GI; summary of the method: as §2

SMILES | bioavailability [1] [%] | inhibition of growth at 10 µM (BT-549) [%] | inhibition of growth at 10 µM (T47D) [%] | inhibition of growth at 10 µM [2] [%] | inhibition of growth at 10 µM (DU-145) [%] | inhibition of growth at 10 µM (MCF7) [%] | inhibition of growth at 10 µM (CAKI-1) [%] | inhibition of growth at 10 µM (ACHN) [%] | inhibition of growth at 10 µM (786-0) [%] | inhibition of growth at 10 µM (OVCAR-8) [%] | inhibition of growth at 10 µM [3] [%] | inhibition of growth at 10 µM (IGROV-1) [%] | inhibition of growth at 10 µM (OVCAR-3) [%] | inhibition of growth at 10 µM (SK-MEL-28) [%] | inhibition of growth at 10 µM (SK-MEL-5) [%] | inhibition of growth at 10 µM (MDA-MB-435) [%] | inhibition of growth at 10 µM (M14) [%] | inhibition of growth at 10 µM (LOX IMVI) [%] | inhibition of growth at 10 µM (SNB-75) [%] | inhibition of growth at 10 µM (SW-620) [%] | other results
COc1ccccc1NS(=O)(=O)c1ccc2nc(-c3ccccc3)c(-c3ccccc3)nc2c1 | 100 | 55.1 | 63.9 | 33.2 | 18.9 | 31.8 | 23.9 | 13.1 | 41.5 | 24.1 | 41 | 11.8 | 13.5 | 12.7 | 61.4 | 22.5 | 26 | 23.3 | 31.9 | 21.5 | inhibition of growth at 10 µM (SF-268): 23.8%; inhibition of growth at 10 µM (KM12): 8.62%; inhibition of growth at 10 µM (HCT-116): 55.7%; inhibition of growth at 10 µM (HCT-15): 44.7%; inhibition of growth at 10 µM [4]: 19.9%; inhibition of growth at 10 µM (NCI-H322M): 23.2%; inhibition of growth at 10 µM (HOP-62): 2.12%; inhibition of growth at 10 µM (NCI-H226): 69.9%; inhibition of growth at 10 µM (NCI-H23): 23%; inhibition of growth at 10 µM (SR): 81.9%; inhibition of growth at 10 µM (A549): 36.5%; inhibition of growth at 10 µM [5]: 48.8%; inhibition of growth at 10 µM (MOLT-4): 56.9%; inhibition of growth at 10 µM (HL-60(TB)): 60.7%; inhibition of growth at 10 µM (K562): 45.5%
O=S(=O)(Nc1ccccn1)c1ccc2nc(-c3ccccc3)c(-c3ccccc3)nc2c1 | 100 | 80.2 | 81.1 | 76.3 | 37.4 | 65.9 | 54.1 | 34.3 | 99.2 | 52.8 | 73.2 | 31.8 | 48.9 | 30.3 | -6.25 | 54.2 | 62.8 | 63.3 | 61.8 | 47.9 | inhibition of growth at 10 µM (SF-268): 27.6%; inhibition of growth at 10 µM (KM12): 61.5%; inhibition of growth at 10 µM (HCT-116): 72.1%; inhibition of growth at 10 µM (HCT-15): 62.4%; inhibition of growth at 10 µM [4]: 60.6%; inhibition of growth at 10 µM (NCI-H322M): 59.4%; inhibition of growth at 10 µM (HOP-62): 22.8%; inhibition of growth at 10 µM (NCI-H226): -1.38%; inhibition of growth at 10 µM (NCI-H23): 46.5%; inhibition of growth at 10 µM (SR): -3.25%; inhibition of growth at 10 µM (A549): 54.7%; inhibition of growth at 10 µM [5]: 80.8%; inhibition of growth at 10 µM (MOLT-4): 86.8%; inhibition of growth at 10 µM (HL-60(TB)): 80.7%; inhibition of growth at 10 µM (K562): 64.4%
